# From ChEMBL document CHEMBL3045116, “Synthesis and biological evaluation of 2-(5-substituted-1-((diethylamino)methyl)-2-oxoindolin-3-ylidene)-N-substituted-hydrazinecarbothioamides” (Med Chem Res, 2013)
# Legend:
# Escherichia coli = test: Antibacterial activity against Escherichia coli assessed as growth inhibition at 50 ug/ml by cup-plate method (reference value: 8 to 10 mm); type: functional; settings: read-out: DIZ
# [1] = test system: Mammalian orthoreovirus 1; test: Antiviral activity against Mammalian orthoreovirus 1 infected African green monkey Vero cells assessed as reduction of virus-induced cytopathic effect after 3 days by colorimetric formazan-based MTS assay; type: functional, organism-based; settings: Mammalian orthoreovirus 1, Vero, 72 h
# Outline: (§1)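 Cells grown to confluency in 96-well plates ([…], Vero for lines 9–10) were infected with 100 CCID50 of virus, and serial compound dilutions were added at infection. Plates were incubated at 37 °C for 3 days, until complete CPE appeared in untreated virus controls.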
# Vaccinia virus = test: Antiviral activity against Vaccinia virus infected human HEL cells assessed as reduction of virus-induced cytopathic effect after 3 days by colorimetric formazan-based MTS assay; type: functional, organism-based; settings: Orthopoxvirus vaccinia, 72 h
# Outline: (§2)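 Confluent cell monolayers were infected with 100 CCID50 of virus, and serial dilutions of compound were added at the time of infection.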
# Felid alphaherpesvirus 1 = test: Antiviral activity against Felid herpesvirus 1 infected cat CRFK cells assessed as reduction of virus-induced cytopathic effect after 3 days by colorimetric formazan-based MTS assay; type: functional, organism-based; settings: Felid alphaherpesvirus 1, CRFK, 72 h; outline: as §1
# [2] = test system: Vesicular stomatitis virus; test: Antiviral activity against Vesicular stomatitis virus infected human HeLa cells assessed as reduction of virus-induced cytopathic effect after 3 days by colorimetric formazan-based MTS assay; type: functional, organism-based; settings: 72 h; outline: as §2
# Aspergillus niger = test: Antifungal activity against Aspergillus niger assessed as growth inhibition at 50 ug/ml by cup-plate method (reference value: 8 to 10 mm); type: functional; settings: read-out: DIZ
# Punta Toro virus = test: Antiviral activity against Punta Toro virus infected in African green monkey Vero cells assessed as reduction of virus-induced cytopathic effect after 3 days by colorimetric formazan-based MTS assay; type: functional, organism-based; settings: 72 h; outline: as §2
# Influenza A virus = test: Antiviral activity against Unidentified Influenza A virus (H1N1) infected MDCK cells assessed as reduction of virus-induced cytopathic effect after 3 days by colorimetric formazan-based MTS assay; type: functional, organism-based; settings: 72 h; outline: as §2
# Human respirovirus 3 = test: Antiviral activity against Human parainfluenza virus 3 infected African green monkey Vero cells assessed as reduction of virus-induced cytopathic effect after 3 days by colorimetric formazan-based MTS assay; type: functional, organism-based; settings: Human respirovirus 3, Vero, 72 h; outline: as §1
# [3] = Cytotoxicity against Felis catus (cat) CRFK cells assessed as change in cellular morphology; type: cell-based; settings: crfk
# Outline: (§3)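 Uninfected cells were exposed to compound in parallel with the antiviral cultures. The read-out is the minimum cytotoxic concentration that causes a microscopically detectable alteration of normal cell morphology.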
# [4] = (§4) Cytotoxicity against MDCK cells assessed as change in cellular morphology; type: cell-based, Canis lupus familiaris; settings: dog, MDCK cells; outline: as §3
# MDCK = test: as §4; type: cell-based, Canis lupus familiaris; settings: dog, mdck; outline: as §3
# Respirovirus muris = test: Antiviral activity against Sendai virus infected African green monkey Vero cells assessed as reduction of virus-induced cytopathic effect after 3 days by colorimetric formazan-based MTS assay; type: functional, organism-based; settings: 72 h
# Proteus vulgaris = test: Antibacterial activity against Proteus vulgaris assessed as growth inhibition at 50 ug/ml by cup-plate method (reference value: 8 to 10 mm); type: functional; settings: read-out: DIZ
# Coxsackievirus B4 [5] = test: Antiviral activity against Human coxsackievirus B4 infected human HeLa cells assessed as reduction of virus-induced cytopathic effect after 3 days by colorimetric formazan-based MTS assay; type: functional, organism-based; settings: Enterovirus B, 72 h; outline: as §2
# Staphylococcus aureus = test: Antibacterial activity against Staphylococcus aureus assessed as growth inhibition at 50 ug/ml by cup-plate method (reference value: 8 to 10 mm); type: functional; settings: read-out: DIZ
# Human alphaherpesvirus 2 = test: Antiviral activity against Human herpesvirus 2 strain G infected human HEL cells assessed as reduction of virus-induced cytopathic effect after 3 days by colorimetric formazan-based MTS assay; type: functional, organism-based; settings: Human alphaherpesvirus 2, strain G, 72 h; outline: as §2
# [6] = Inhibition of beta lactamase assessed as increase in time taken for iodine decolorization relative to control; parameters: concentration or dose not given beside the values; settings: concentration not given here
# Salmonella typhi = test: Antibacterial activity against Salmonella enterica subsp. enterica serovar Typhi assessed as growth inhibition at 50 ug/ml by cup-plate method (reference value: 8 to 10 mm); type: functional; settings: read-out: DIZ
# [7] = Cytotoxicity against Homo sapiens (human) HEL cells assessed as change in cellular morphology; type: cell-based
# Human alphaherpesvirus 1 [8] = test: Antiviral activity against acyclovir-resistant thymidine kinase negative Human herpesvirus 1 strain KOS infected human HEL cells assessed as reduction of virus-induced cytopathic effect after 3 days by colorimetric formazan-based MTS assay; type: functional, organism-based; settings: Human alphaherpesvirus 1, KOS, 72 h; outline: as §2
# [9] = Cytotoxicity against Chlorocebus aethiops (African green monkey) Vero cells assessed as change in cellular morphology; type: cell-based; settings: chlorocebus sabaeus
# Coxsackievirus B4 [10] = test: Antiviral activity against Human coxsackievirus B4 infected African green monkey Vero cells assessed as reduction of virus-induced cytopathic effect after 3 days by colorimetric formazan-based MTS assay; type: functional, organism-based; settings: Enterovirus B, 72 h; outline: as §2
# Candida albicans = test: Antifungal activity against Candida albicans assessed as growth inhibition at 50 ug/ml by cup-plate method (reference value: 8 to 10 mm); type: functional; settings: read-out: DIZ
# Influenza A virus H3N2 = test: Antiviral activity against Influenza A virus H3N2 infected MDCK cells assessed as reduction of virus-induced cytopathic effect after 3 days by colorimetric formazan-based MTS assay; type: functional, organism-based; settings: 72 h; outline: as §2
# [11] = test system: Vesicular stomatitis virus; test: Antiviral activity against Vesicular stomatitis virus infected human HEL cells assessed as reduction of virus-induced cytopathic effect after 3 days by colorimetric formazan-based MTS assay; type: functional, organism-based; settings: 72 h; outline: as §2
# Human alphaherpesvirus 1 [12] = test: Antiviral activity against Human herpesvirus 1 strain KOS infected human HEL cells assessed as reduction of virus-induced cytopathic effect after 3 days by colorimetric formazan-based MTS assay; type: functional, organism-based; settings: Human alphaherpesvirus 1, KOS, 72 h; outline: as §2
# Bacillus subtilis = test: Antibacterial activity against Bacillus subtilis assessed as growth inhibition at 50 ug/ml by cup-plate method (reference value: 8 to 10 mm); type: functional; settings: read-out: DIZ
# Klebsiella pneumoniae = test: Antibacterial activity against Klebsiella pneumoniae assessed as growth inhibition at 50 ug/ml by cup-plate method (reference value: 8 to 10 mm); type: functional; settings: read-out: DIZ
# [13] = test system: Respiratory syncytial virus; test: Antiviral activity against Respiratory syncytial virus infected human HeLa cells assessed as reduction of virus-induced cytopathic effect after 3 days by colorimetric formazan-based MTS assay; type: functional, organism-based; settings: 72 h; outline: as §2
# L1210 = test: Cytotoxicity against Mus musculus (mouse) L1210 cells assessed as growth inhibition after 48 hr by coulter counter analysis; type: functional, cell-based; settings: L1210, 48 h
# Outline: (§5)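 Cells in growth medium were allowed to proliferate with variable compound amounts at 37 °C in a humidified CO2 atmosphere. Incubation ran 48 h for L1210, 72 h for CEM and 96 h for HeLa. Cells were then counted with a Coulter counter.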
# Influenza B virus = test: Antiviral activity against Influenza B virus infected in MDCK cells assessed as reduction of virus-induced cytopathic effect after 3 days by colorimetric formazan-based MTS assay; type: functional, organism-based; settings: 72 h; outline: as §2
# CCRF-CEM = test: Cytotoxicity against Homo sapiens (human) CEM cells assessed as growth inhibition after 72 hr by coulter counter analysis; type: functional, cell-based; outline: as §5
# [14] = (§6) Cytotoxicity against Homo sapiens (human) HeLa cells assessed as change in cellular morphology; type: cell-based; settings: HeLa cells; outline: as §3
# HeLa = test: as §6; type: cell-based; settings: hela; outline: as §3
# [15] = test system: Feline infectious peritonitis virus; test: Antiviral activity against Feline Infectious peritonitis virus infected cat CRFK cells assessed as reduction of virus-induced cytopathic effect after 3 days by colorimetric formazan-based MTS assay; type: functional, organism-based; settings: Alphacoronavirus 1, CRFK, 72 h; outline: as §2
# [16] = Inhibition of beta lactamase assessed as time for decolorization of iodine (reference value: 79.5 secs)
SMILES,zone of inhibition at 50 µg/mL (Escherichia coli),EC50 [1],EC50 (Vaccinia virus),EC50 (Felid alphaherpesvirus 1),EC50 [2],zone of inhibition at 50 µg/mL (Aspergillus niger),EC50 (Punta Toro virus),EC50 (Influenza A virus),EC50 (Human respirovirus 3),CC50 [3],MCC [4],CC50 (MDCK),EC50 (Respirovirus muris),zone of inhibition at 50 µg/mL (Proteus vulgaris),EC50 (Coxsackievirus B4 [5]),zone of inhibition at 50 µg/mL (Staphylococcus aureus),EC50 (Human alphaherpesvirus 2),inhibition [6],zone of inhibition at 50 µg/mL (Salmonella typhi),MCC [7],also measured
CCN(CC)CN1C(=O)/C(=N/NC(=S)Nc2ccc(OC)cc2)c2cc(Cl)ccc21,11 mm,> 0.8 µM,> 20 µM,> 0.8 µM,> 0.8 µM,11 mm,> 0.8 µM,> 0.8 µM,> 0.8 µM,3.6 µM,≥ 0.8 µM,11.1 µM,> 0.8 µM,21 mm,> 0.8 µM,11 mm,> 20 µM,52.6%,21 mm,100 µM,EC50 (Human alphaherpesvirus 1 [8]): > 20 µM; MCC [9]: 4 µM; EC50 (Coxsackievirus B4 [10]): > 0.8 µM; zone of inhibition at 50 µg/mL (Candida albicans): 11 mm; EC50 (Influenza A virus H3N2): > 0.8 µM; EC50 [11]: > 20 µM; EC50 (Human alphaherpesvirus 1 [12]): > 20 µM; zone of inhibition at 50 µg/mL (Bacillus subtilis): 11 mm; zone of inhibition at 50 µg/mL (Klebsiella pneumoniae): 11 mm; EC50 [13]: > 0.8 µM; IC50 (L1210): 11 µM; EC50 (Influenza B virus): > 0.8 µM; IC50 (CCRF-CEM): 6.9 µM; MCC [14]: 4 µM; CC50 (HeLa): 13.2 µM; EC50 [15]: > 0.8 µM; TIME [16]: 0.0466 h
CCN(CC)CN1C(=O)/C(=N/NC(=S)Nc2ccc(C)cc2)c2cc(Cl)ccc21,21 mm,> 4 µM,> 20 µM,> 4 µM,> 4 µM,11 mm,> 4 µM,> 0.8 µM,> 4 µM,17.5 µM,4 µM,11.3 µM,> 4 µM,11 mm,> 4 µM,11 mm,> 20 µM,34.1%,11 mm,100 µM,EC50 (Human alphaherpesvirus 1 [8]): > 20 µM; MCC [9]: ≥ 4 µM; EC50 (Coxsackievirus B4 [10]): > 4 µM; zone of inhibition at 50 µg/mL (Candida albicans): 11 mm; EC50 (Influenza A virus H3N2): > 0.8 µM; EC50 [11]: > 20 µM; EC50 (Human alphaherpesvirus 1 [12]): > 20 µM; zone of inhibition at 50 µg/mL (Bacillus subtilis): 11 mm; zone of inhibition at 50 µg/mL (Klebsiella pneumoniae): 11 mm; EC50 [13]: > 4 µM; IC50 (L1210): 9.5 µM; EC50 (Influenza B virus): > 0.8 µM; IC50 (CCRF-CEM): 4.6 µM; MCC [14]: ≥ 4 µM; CC50 (HeLa): > 100 µM; EC50 [15]: > 4 µM; TIME [16]: 0.0335 h
